Measured values as given in ChEMBL document CHEMBL5712077, “Secreted heat shock protein 90 promotes prostate cancer stem cell heterogeneity” (Oncotarget, 2017).
Calls of active or inactive are those of the source. The calls are words filed in the database; no cut-off is given here.

Experiments:
Conditions in all cases: time 3.0 day
ARCaPE [1] = test: Inhibition of extracellular Hsp90 in human ARCaPE cells expressing Hsp90 assessed as increase in spheroid growth at 1 uM for 3 days and cells were treated post spheroid suspension by microscopic analysis; type: cell-based
Procedure, shortened: (§1)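 Spheroid passaging with inhibitor exposure. Pre-treatment: inhibitor given for 3 days before suspension. Post-treatment: inhibitor given at initial suspension. Continuous: 3-day pre-treatment, then kept on inhibitor in spheroid culture. Cells seeded at 2000 per well in low-attachment plates in DMEM/F12 with N2 and B27. Spheres of at least 5 cells counted at day 10-14 for each passage. Compared with untreated cells by Student's t-test.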

ARCaPE [2] = test: Inhibition of extracellular Hsp90 in human ARCaPE cells expressing Hsp90 assessed as decrease in spheroid growth at 1 uM for 3 days and cells were treated under continuous condition by microscopic analysis; type: cell-based; procedure, shortened: as §1
ARCaPE [3] = test: Inhibition of extracellular Hsp90 in human ARCaPE cells expressing Hsp90 assessed as decrease in spheroid growth at 1 uM for 3 days and cells were treated pre-spheroid suspension by microscopic analysis; type: cell-based; procedure, shortened: as §1
DU-145 [4] = test: Inhibition of extracellular Hsp90 in human DU-145 cells expressing Hsp90 assessed as reduction in side population ast 1 uM after 3 days by Hoechst staining based flow cytometry; type: cell-based
Procedure, shortened: (§2)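 Side population by flow cytometry after 3 days of inhibitor treatment. Cells at 1 x 10^6/mL in culture medium were stained with Hoechst 33342 at 5 ug/mL for 2 h at 37C, protected from light. Propidium iodide excluded dead cells. UV laser; Hoechst red 620 nm against blue 448 nm. Gate set on 50 uM verapamil controls. At least three repeats, Student's t-test.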

DU-145 [5] = test: Inhibition of extracellular Hsp90 in human DU145 cells expressing Hsp90 assessed as decrease in spheroid growth at 1 uM for 3 days and cells were treated pre-spheroid suspension by microscopic analysis; type: cell-based; procedure, shortened: as §1
DU-145 [6] = test: Inhibition of extracellular Hsp90 in human DU145 cells expressing Hsp90 assessed as decrease in spheroid growth at 1 uM for 3 days and cells were treated under continuous condition by microscopic analysis; type: cell-based; procedure, shortened: as §1
M12 = test: Inhibition of extracellular Hsp90 in human M12 cells expressing Hsp90 assessed as reduction in side population ast 1 uM after 3 days by Hoechst staining based flow cytometry
[7] = target: Histone-lysine N-methyltransferase EZH2 (Homo sapiens) (UniProt Q15910); test: Inhibition of EZH2 in human ARCaPE cells expressing Hsp90 assessed as reduction in side population at 500 nM after 3 days by Hoechst staining based flow cytometry; type: cell-based; procedure, shortened: as §2
[8] = target: Histone-lysine N-methyltransferase EZH2 (Homo sapiens) (UniProt Q15910); test: Inhibition of EZH2 in human DU-145 cells expressing Hsp90 assessed as reduction in side population at 500 nM after 3 days by Hoechst staining based flow cytometry; type: cell-based; procedure, shortened: as §2
[9] = target: Histone-lysine N-methyltransferase EZH2 (Homo sapiens) (UniProt Q15910); test: Inhibition of EZH2 in human ARCaPE cells expressing Hsp90 assessed as decrease in spheroid growth at 500 nM for 3 days and cells were treated pre-spheroid suspension by microscopic analysis; type: cell-based; procedure, shortened: as §1
[10] = target: Histone-lysine N-methyltransferase EZH2 (Homo sapiens) (UniProt Q15910); test: Inhibition of EZH2 in human ARCaPE cells expressing Hsp90 assessed as decrease in spheroid growth at 500 nM for 3 days and cells were treated under continuous condition by microscopic analysis; type: cell-based; procedure, shortened: as §1
[11] = target: Histone-lysine N-methyltransferase EZH2 (Homo sapiens) (UniProt Q15910); test: Inhibition of EZH2 in human ARCaPE cells expressing Hsp90 assessed as decrease in spheroid growth at 500 nM for 3 days and cells were treated post-spheroid suspension by microscopic analysis; type: cell-based; procedure, shortened: as §1
[12] = target: Histone-lysine N-methyltransferase EZH2 (Homo sapiens) (UniProt Q15910); test: Inhibition of EZH2 in human DU-145 cells expressing Hsp90 assessed as decrease in spheroid growth at 500 nM for 3 days and cells were treated pre-spheroid suspension by microscopic analysis; type: cell-based; procedure, shortened: as §1
[13] = target: Histone-lysine N-methyltransferase EZH2 (Homo sapiens) (UniProt Q15910); test: Inhibition of EZH2 in human DU-145 cells expressing Hsp90 assessed as decrease in spheroid growth at 500 nM for 3 days and cells were treated under continuous condition by microscopic analysis; type: cell-based; procedure, shortened: as §1
[14] = target: Histone-lysine N-methyltransferase EZH2 (Homo sapiens) (UniProt Q15910); test: Inhibition of EZH2 in human DU-145 cells expressing Hsp90 assessed as decrease in spheroid growth at 500 nM for 3 days and cells were treated post-spheroid suspension by microscopic analysis; type: cell-based; procedure, shortened: as §1

Histone-lysine N-methyltransferase EZH2 (Homo sapiens), sequence (Q15910 whole entry, looked up): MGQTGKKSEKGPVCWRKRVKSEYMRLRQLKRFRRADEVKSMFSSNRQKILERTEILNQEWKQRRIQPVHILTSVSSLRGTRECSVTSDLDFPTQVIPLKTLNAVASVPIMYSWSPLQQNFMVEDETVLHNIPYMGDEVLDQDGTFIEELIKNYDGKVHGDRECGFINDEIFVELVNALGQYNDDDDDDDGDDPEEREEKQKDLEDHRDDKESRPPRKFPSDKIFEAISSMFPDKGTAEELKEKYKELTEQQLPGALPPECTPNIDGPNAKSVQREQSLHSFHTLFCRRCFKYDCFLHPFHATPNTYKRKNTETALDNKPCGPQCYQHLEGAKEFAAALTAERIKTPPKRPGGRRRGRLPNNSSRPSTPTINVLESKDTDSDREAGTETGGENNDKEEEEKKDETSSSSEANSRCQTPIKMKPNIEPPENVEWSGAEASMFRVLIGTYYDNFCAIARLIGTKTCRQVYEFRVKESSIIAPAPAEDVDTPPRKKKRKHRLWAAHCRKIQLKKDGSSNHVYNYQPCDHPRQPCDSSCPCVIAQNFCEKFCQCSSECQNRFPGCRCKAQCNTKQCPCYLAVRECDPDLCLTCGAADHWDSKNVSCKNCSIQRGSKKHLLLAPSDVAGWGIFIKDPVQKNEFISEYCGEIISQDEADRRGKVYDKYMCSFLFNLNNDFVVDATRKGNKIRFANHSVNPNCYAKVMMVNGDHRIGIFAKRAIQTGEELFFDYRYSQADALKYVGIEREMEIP

COC1=C2C[C@@H](C)C[C@H](OC)[C@H](O)[C@@H](C)/C=C(\C)[C@H](OC(N)=O)[C@@H](OC)/C=C\C=C(/C)C(=O)NC(=CC1=O)C2=O
inhibition (ARCaPE [1]): inactive
inhibition (ARCaPE [2]): Active
inhibition (ARCaPE [3]): Active
inhibition (DU-145 [4]): Active
inhibition (DU-145 [5]): Active
inhibition (DU-145 [6]): Active
inhibition (M12): Active

CCCc1cc(C)[nH]c(=O)c1CNC(=O)c1cc(-c2ccnc(N3CCN(C)CC3)c2)cc2c1cnn2C(C)C
inhibition [7]: Active
inhibition [8]: Active
inhibition [9]: Active
inhibition [10]: Active
inhibition [11]: Active
inhibition [12]: Active
inhibition [13]: Active
inhibition [14]: Active
